Measured values taken from ChEMBL document CHEMBL4382215, “Synthesis of new ent-labdane diterpene derivatives from andrographolide and evaluation of their anti-inflammatory activities” (Eur J Med Chem, 2019).
The source made the active and inactive calls. The calls are words filed in the database; no cut-off is given here.

How the values were obtained:
RAW264.7 [1] = test: Antiinflammatory activity in mouse RAW264.7 cells assessed as inhibition of LPS-induced nitric oxide production preincubated for 3 hrs followed by LPS addition and measured after 24 hrs by griess assay; format: functional, cell-based
How it was run: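 RAW264.7 cells in 96-well plates were exposed to compounds over 0–100 µM for 3 h, then to LPS 1 µg/mL for 24 h. Controls were DMSO without LPS (vehicle) and DMSO with LPS (model). Nitrite in the medium was read with Griess reagent at 540 nm. Percent inhibition was calculated and IC50 derived; hydrocortisone was the positive control.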

RAW264.7 [2] = test: Cytotoxicity against mouse RAW264.7 cells assessed as effect on cell viability at 3.125 to 100 uM after 24 hrs by CCK8 assay; format: cell-based; conditions: raw264.7, 24 h
How it was run: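 Cells were grown in DMEM with 10% FBS and penicillin/streptomycin at 37 °C, 5% CO2. For the assay they were seeded at 5×10^4 cells/well and exposed in serum-free medium to a range of compound concentrations for 24 h, with DMSO as vehicle. Viability was read by CCK-8, in triplicate.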

RAW264.7 [3] = test: Antiinflammatory activity in mouse RAW264.7 cells assessed as inhibition of LPS-induced IL1beta production preincubated for 3 hrs followed by LPS addition and measured after 24 hrs by ELISA; format: functional, cell-based
How it was run: (§1)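 Cells in 96-well plates were pretreated with DMSO or compound at 5, 10 and 20 µM for 3 h, then stimulated with LPS 1 µg/mL for 24 h. IL-1β and IL-6 in the medium were quantified by commercial ELISA, with OD read at […]. Results are mean ± SD of at least three independent experiments.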

RAW264.7 [4] = test: Antiinflammatory activity in mouse RAW264.7 cells assessed as inhibition of LPS-induced IL6 production preincubated for 3 hrs followed by LPS addition and measured after 24 hrs by ELISA; format: functional, cell-based; how it was run: as §1
RAW264.7 [5] = test: Antiinflammatory activity in mouse RAW264.7 cells assessed as inhibition of LPS-induced iNOS expression at 5 to 20 uM preincubated for 3 hrs followed by LPS addition and measured after 24 hrs by Western blot analysis; format: functional
How it was run: (§2)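 RAW264.7 cells in 6-well plates were pretreated as for ELISA, then given LPS 1 µg/mL for 24 h and lysed with protease inhibitors. 30 µg total protein was run on 10% SDS-PAGE and blotted to nitrocellulose, blocked in 5% skim milk, and probed overnight at 4 °C. Primary antibodies were iNOS 1:200; COX-2, NF-κB, IκBα and p-IκBα 1:2000; β-actin 1:2000 as reference. Detection used HRP secondary and ECL; data from ≥3 independent experiments.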

RAW264.7 [6] = test: Antiinflammatory activity in mouse RAW264.7 cells assessed as inhibition of LPS-induced COX2 expression at 5 to 20 uM preincubated for 3 hrs followed by LPS addition and measured after 24 hrs by Western blot analysis; format: functional, cell-based; how it was run: as §2
[7] = biological target: T1, NF-kappa-B inhibitor alpha (Mus musculus) (UniProt Q9Z1E3); test: Inhibition of LPS-induced IkappaBalpha phosphorylation in mouse RAW264.7 cells at 5 to 20 uM preincubated for 3 hrs followed by LPS addition and measured after 24 hrs by Western blot analysis; format: cell-based; how it was run: as §2
T1 sequence (whole entry): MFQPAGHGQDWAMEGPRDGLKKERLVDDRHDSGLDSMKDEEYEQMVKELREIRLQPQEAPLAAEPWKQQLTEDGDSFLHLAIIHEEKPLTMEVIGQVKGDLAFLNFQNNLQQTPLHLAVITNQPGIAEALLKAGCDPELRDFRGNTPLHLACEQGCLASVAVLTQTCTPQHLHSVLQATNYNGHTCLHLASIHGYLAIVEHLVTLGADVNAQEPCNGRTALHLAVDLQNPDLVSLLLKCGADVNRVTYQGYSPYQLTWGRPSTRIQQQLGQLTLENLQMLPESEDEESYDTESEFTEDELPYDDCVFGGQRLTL

RAW264.7 [8] = test: Inhibition of LPS-induced IkappaBalpha expression in mouse RAW264.7 cells at 5 to 20 uM preincubated for 3 hrs followed by LPS addition and measured after 24 hrs by Western blot analysis; format: functional, cell-based; how it was run: as §2
RAW264.7 [9] = test: Inhibition of LPS-induced NFkappaB expression in mouse RAW264.7 cells at 5 to 20 uM preincubated for 3 hrs followed by LPS addition and measured after 24 hrs by Western blot analysis; format: functional, cell-based; how it was run: as §2
[10] = biological target: Transcription factor p65 (Mus musculus) (UniProt Q04207); test: Inhibition of LPS-induced NFkappaB p65 nuclear translocation in mouse RAW264.7 cells at 10 uM preincubated for 2 hrs followed by LPS-stimulation and measured after 12 hrs by DAPI staining based immunofluorescence microscopic analysis; format: cell-based
Transcription factor p65 (Mus musculus), sequence (Q04207 whole entry): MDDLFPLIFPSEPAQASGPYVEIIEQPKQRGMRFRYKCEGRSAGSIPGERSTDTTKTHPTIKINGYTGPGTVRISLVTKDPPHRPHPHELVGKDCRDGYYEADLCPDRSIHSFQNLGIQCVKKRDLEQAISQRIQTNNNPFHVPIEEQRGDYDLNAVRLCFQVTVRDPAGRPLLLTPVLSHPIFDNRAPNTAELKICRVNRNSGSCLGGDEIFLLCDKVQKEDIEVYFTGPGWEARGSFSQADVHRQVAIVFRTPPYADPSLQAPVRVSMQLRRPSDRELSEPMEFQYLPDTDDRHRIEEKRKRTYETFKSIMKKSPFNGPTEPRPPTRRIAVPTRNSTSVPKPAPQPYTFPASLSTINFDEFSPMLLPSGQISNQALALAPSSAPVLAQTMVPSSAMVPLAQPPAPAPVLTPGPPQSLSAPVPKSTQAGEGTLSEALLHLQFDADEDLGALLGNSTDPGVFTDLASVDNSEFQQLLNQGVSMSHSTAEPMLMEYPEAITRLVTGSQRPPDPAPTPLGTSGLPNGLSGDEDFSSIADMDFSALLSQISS
How it was run: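 Cells grown in glass chambers were pretreated with DMSO or compound for 2 h, then given LPS 1 µg/mL for 12 h. They were fixed in 4% paraformaldehyde for 15 min, permeabilized with 0.25% Triton X-100, and labelled with p65 antibody plus AlexaFluor488 secondary. Nuclei were stained with DAPI at 37 °C for 30 min in the dark, and cells were imaged by fluorescence microscopy.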

| SMILES | IC50 (RAW264.7 [1]) | further results |
| --- | --- | --- |
| C=C1CCC2[C@](C)(CO)[C@H](O)CC[C@@]2(C)[C@@H]1CCOc1ccc(Oc2ccccc2)cc1 (stereo partly drawn) | 12.8 µM |  |
| C=C1CC[C@@H]2[C@](C)(CO)[C@H](O)CC[C@@]2(C)[C@@H]1C/C=C1/C(=O)OC[C@H]1O [ANDROGRAPHOLIDE] | 8.81 µM |  |
| C=C1CCC2[C@](C)(CO)[C@H](O)CC[C@@]2(C)[C@@H]1CCOC(=O)c1cccnc1 (stereo partly drawn) | > 50 µM |  |
| C=C1CCC2[C@](C)(CO)[C@H](O)CC[C@@]2(C)[C@@H]1CCOC(=O)c1ccccc1 (stereo partly drawn) | > 100 µM |  |
| C=C1CCC2[C@](C)(CO)[C@H](O)CC[C@@]2(C)[C@@H]1CCOc1ccc(C(C)(C)C)cc1 (stereo partly drawn) | 35.8 µM |  |
| C=C1CCC2[C@](C)(CO)[C@H](O)CC[C@@]2(C)[C@@H]1CCn1cnc2c(N)ncnc21 (stereo partly drawn) | > 100 µM |  |
| C=C1CCC2[C@](C)(CO)[C@H](O)CC[C@@]2(C)[C@@H]1CCOc1cccc2ccccc12 (stereo partly drawn) | 44.7 µM |  |
| C=C1CCC2[C@](C)(CO)[C@H](O)CC[C@@]2(C)[C@@H]1CCn1cncn1 (stereo partly drawn) | > 100 µM |  |
| C=C1CCC2[C@](C)(CO)[C@H](O)CC[C@@]2(C)[C@@H]1CCOC(=O)c1ccccc1[N+](=O)[O-] (stereo partly drawn) | 35.2 µM |  |
| C=C1CCC2[C@](C)(CO)[C@H](O)CC[C@@]2(C)[C@@H]1CCOc1ccc2ccc(=O)oc2c1 (stereo partly drawn) | > 50 µM |  |

The next lines start with results.

| IC50 (RAW264.7 [1]) | SMILES | further results |
| --- | --- | --- |
| > 50 µM | C=C1CCC2[C@](C)(CO)[C@H](O)CC[C@@]2(C)[C@@H]1CCn1ccnc1 (stereo partly drawn) |  |
| 37.3 µM | C=C1CCC2[C@](C)(CO)[C@H](O)CC[C@@]2(C)[C@@H]1CCOC(=O)c1ccc([N+](=O)[O-])cc1 (stereo partly drawn) |  |
| > 100 µM | C=C1CCC2[C@](C)(CO)[C@H](O)CC[C@@]2(C)[C@@H]1CCOc1ccc(-c2cc(=O)c3cc(C)ccc3o2)cc1 (stereo partly drawn) |  |
| > 100 µM | C=C1CCC2[C@](C)(CO)[C@H](O)CC[C@@]2(C)[C@@H]1CCOc1ccc2oc(-c3ccccc3)cc(=O)c2c1 (stereo partly drawn) |  |
| > 100 µM | C=C1CCC2[C@](C)(CO)[C@H](O)CC[C@@]2(C)[C@@H]1CCn1ccc(=O)[nH]c1=O (stereo partly drawn) |  |
| 47.7 µM | C=C1CCC2[C@](C)(CO)[C@H](O)CC[C@@]2(C)[C@@H]1CCOc1ccccc1O (stereo partly drawn) |  |
| 40.2 µM | C=C1CCC2[C@](C)(CO)[C@H](O)CC[C@@]2(C)[C@@H]1CCOc1ccc(Br)cc1 (stereo partly drawn) |  |
| 3.38 µM | C=C1CCC2[C@](C)(CO)[C@H](O)CC[C@@]2(C)[C@@H]1CCOc1ccc([N+](=O)[O-])cc1 (stereo partly drawn) | Activity (RAW264.7 [2]): Non-Toxic; inhibition (RAW264.7 [3]): Dose-dependent effect; inhibition (RAW264.7 [4]): Dose-dependent effect; inhibition (INH) (RAW264.7 [5]): 100%; inhibition (RAW264.7 [6]): Active; inhibition [7]: Active; inhibition (RAW264.7 [8]): Active; inhibition (RAW264.7 [9]): Active; inhibition [10]: Active |
| > 100 µM | C=C1CCC2[C@](C)(CO)[C@H](O)CC[C@@]2(C)[C@@H]1CCn1c(N)nccc1=O (stereo partly drawn) |  |
